Assays:
[1] = Drug metabolism in mouse CL-13 cells assessed as 1-(4'-hydroxy-3'-methoxyphenyl)-decan-3-ol formation at 10 uM after 24 hrs by HPLC-ECD analysis; type: ADME, cell-based; details: cl-13, 24 h
In short: (§1)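 Cells (1.0 × 10⁶) attached 24 h in six-well plates, then exposed to 10 μM final in McCoy's 5A with 10% FBS. Extracted with equal volume acetonitrile, diluted 5-fold, analysed by HPLC with electrochemical detection.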

HT-29 [2] = assay: Drug metabolism in human HT-29 cells assessed as 1-(4'-hydroxy-3'-methoxyphenyl)-decan-3-one formation at 10 uM by HPLC-ECD analysis; type: ADME, cell-based; details: ht-29, 10 µM; in short: as §1
NCI-H1299 [3] = assay: Induction of apoptosis in human H1299 cells assessed as apoptotic cells at 20 uM after 24 hrs by TUNEL assay; type: functional
In short: (§2)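 HCT-116 or H-1299 cells seeded at 1.0 × 10⁵/well, after 24 h exposed for 24 h to compound (10–80 μM) or DMSO control. Cells were proteinase K-pretreated, formaldehyde-fixed, and slide-mounted for peroxidase TUNEL staining. Ten fields per slide counted at 400×; brown-nucleus cells given as percentage of total cells; mean ± S.E., n = 10.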

[4] = Drug metabolism in human HCT116 cells assessed as 1-(4'-hydroxy-3'-methoxyphenyl)-decan-3-one formation at 10 uM after 24 hrs by HPLC-ECD analysis; type: ADME, cell-based; details: hct-116, 24 h; in short: as §1
[5] = Drug metabolism in mouse CL-13 cells assessed as 1-(4'-hydroxy-3'-methoxyphenyl)-decan-3-one formation at 10 uM by HPLC-ECD analysis; type: ADME, cell-based; details: cl-13, 10 µM; in short: as §1
[6] = Drug excretion in C57BL/6J mouse feces assessed as 5-methylthio-1-(4'-hydroxy-3'-methoxyphenyl)-decan-3-one formation at 200 mg/kg, po by HPLC analysis relative to control; type: ADME, organism-based; parameters: dose 200 mg/kg, route oral; details: in vivo
In short: (§3)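 Female C57BL/6J mice gavaged once with 200 mg/kg in corn oil, or corn oil alone (n = 5 each). 24-h feces collected in metabolic cages. Feces extracted by sonication 90 min in MeOH/H2O (50/50) + 0.1% acetic acid, centrifuged, diluted fivefold. Analysed by HPLC with electrochemical array detection (Gemini C18, phosphate/acetonitrile/THF gradient), compared against vehicle controls.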

[7] = Drug excretion in C57BL/6J mouse feces assessed as 5-methylthio-1-(4'-hydroxy-3'-methoxyphenyl)-decan-3-ol formation at 200 mg/kg, po by HPLC-ECD analysis relative to control; type: ADME, organism-based; parameters: dose 200 mg/kg, route oral; details: in vivo; in short: as §3
[8] = Drug excretion in C57BL/6J mouse feces assessed as 3',4'-dihydroxyphenyl-decan-3-one formation at 200 mg/kg, po by HPLC-ECD analysis relative to control; type: ADME, organism-based; parameters: dose 200 mg/kg, route oral; details: in vivo; in short: as §3
HT-29 [9] = assay: Drug metabolism in human HT-29 cells assessed as 1-(4'-hydroxy-3'-methoxyphenyl)-decan-3-ol formation at 10 uM by HPLC-ECD analysis; type: ADME, cell-based; details: ht-29, 10 µM; in short: as §1
[10] = Drug metabolism in human HCT116 cells assessed as 1-(4'-hydroxy-3'-methoxyphenyl)-4-decen-3-ol formation at 10 uM after 24 hrs by HPLC-ECD analysis; type: ADME, cell-based; details: hct-116, 24 h; in short: as §1
[11] = Drug excretion in C57BL/6J mouse feces assessed as 1-(4'-hydroxy-3'-methoxyphenyl)-decan-3-ol formation at 200 mg/kg, po by HPLC-ECD analysis relative to control; type: ADME, organism-based; parameters: dose 200 mg/kg, route oral; details: in vivo; in short: as §3
[12] = Drug excretion in C57BL/6J mouse feces assessed as (2R)-2-acetamido-3-(3-hydroxy-1-(4-hydroxy-3-methoxyphenyl)decan-5-ylthio)propanoic acid formation at 200 mg/kg, po by HPLC-ECD analysis relative to control; type: ADME, organism-based; parameters: dose 200 mg/kg, route oral; details: in vivo; in short: as §3
[13] = Drug metabolism in human HCT116 cells assessed as 1-(4'-hydroxy-3'-methoxyphenyl)-decan-3-ol formation at 10 uM after 24 hrs by HPLC-ECD analysis; type: ADME, cell-based; details: hct-116, 24 h; in short: as §1
[14] = Drug recovery in C57BL/6J mouse urine assessed as glucuronidated form of metabolite formation at 200 mg/kg, po by LC/MS analysis; type: ADME, organism-based; parameters: dose 200 mg/kg, route oral; details: in vivo
In short: (§4)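 Female C57BL/6J mice gavaged with 200 mg/kg in corn oil or vehicle (n = 5); 24-h urine collected in metabolic cages. 50 μl urine deproteinized with MeOH. Analysis with and without deconjugation.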

[15] = Drug recovery in C57BL/6J mouse urine assessed as sulfated form of metabolite formation at 200 mg/kg, po by LC/MS analysis; type: ADME, organism-based; parameters: dose 200 mg/kg, route oral; details: in vivo; in short: as §4
[16] = Drug recovery in C57BL/6J mouse urine assessed as sulfated form of metabolite formation at 200 mg/kg, po by HPLC-ECD analysis; type: ADME, organism-based; parameters: dose 200 mg/kg, route oral; details: in vivo; in short: as §4
[17] = Drug excretion in C57BL/6J mouse feces assessed as 1-(4'-hydroxy-3'-methoxyphenyl)-decan-3-one formation at 200 mg/kg, po by HPLC analysis relative to control; type: ADME, organism-based; parameters: dose 200 mg/kg, route oral; details: in vivo; in short: as §3
[18] = Drug excretion in C57BL/6J mouse feces assessed as 2-((2R)-2-amino-3-(3-hydroxy-1-(4-hydroxy-3-methoxyphenyl)decan-5-ylthio)propanamido)acetic acid formation at 200 mg/kg, po by HPLC-ECD analysis relative to control; type: ADME, organism-based; parameters: dose 200 mg/kg, route oral; details: in vivo; in short: as §3
[19] = Cytotoxicity against human H1299 cells assessed as growth inhibition after 24 hrs by MTT assay; type: functional, cell-based; details: NCI-H1299, 24 h
In short: (§5)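 Cells seeded at 3000/well, attached 24 h at 37°C, then exposed to test agents (0–80 μM, 0.1% DMSO final) for 24 h in McCoy's 5A with 10% FBS. Medium replaced with 2.41 mM MTT for 3 h at 37°C; formazan dissolved in DMSO, absorbance 550 nm. Viability as percentage of DMSO control; mean ± S.D., n = 6.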

HCT-116 [20] = assay: Induction of apoptosis in human HCT116 cells assessed as apoptotic cells at 20 uM after 24 hrs by TUNEL assay; type: functional; in short: as §2
[21] = Drug metabolism in human H1299 cells assessed as 1-(4'-hydroxy-3'-methoxyphenyl)-decan-3-one formation at 10 uM after 24 hrs by HPLC-ECD analysis; type: ADME, cell-based; details: nci-h1299, 24 h; in short: as §1
[22] = Drug excretion in C57BL/6J mouse feces assessed as 5-methoxy-1-(4'-hydroxy-3'-methoxyphenyl)-decan-3-one formation at 200 mg/kg, po by HPLC-ECD analysis relative to control; type: ADME, organism-based; parameters: dose 200 mg/kg, route oral; details: in vivo; in short: as §3
NCI-H1299 [23] = assay: Induction of apoptosis in human H1299 cells assessed as apoptotic cells at 10 uM after 24 hrs by TUNEL assay; type: functional; in short: as §2
[24] = Drug metabolism in human H1299 cells assessed as 1-(4'-hydroxy-3'-methoxyphenyl)-decan-3-ol formation at 10 uM after 24 hrs by HPLC-ECD analysis; type: ADME, cell-based; details: nci-h1299, 24 h; in short: as §1
HCT-116 [25] = assay: Induction of apoptosis in human HCT116 cells assessed as apoptotic cells at 10 uM after 24 hrs by TUNEL assay; type: functional; in short: as §2
Plasma [26] = assay: Drug metabolism in A/J mouse plasma assessed as sulfated form of metabolite formation at 200 mg/kg, po after 2 to 4 hrs by HPLC analysis; details: in vivo
[27] = Drug excretion in C57BL/6J mouse feces assessed as 1-(4'-hydroxy-3'-methoxyphenyl)-4-decen-3-ol formation at 200 mg/kg, po by HPLC-ECD analysis relative to control; type: ADME, organism-based; parameters: dose 200 mg/kg, route oral; details: in vivo; in short: as §3
Plasma [28] = assay: Drug metabolism in C57BL/6J mouse plasma assessed as sulfated form of metabolite formation at 200 mg/kg, po after 2 to 4 hrs by LC/MS analysis; type: ADME, organism-based; parameters: dose 200 mg/kg, route oral; details: in vivo
[29] = Drug recovery in C57BL/6J mouse urine assessed as glucuronidated form of metabolite formation at 200 mg/kg, po by HPLC-ECD analysis; type: ADME, organism-based; parameters: dose 200 mg/kg, route oral; details: in vivo; in short: as §4
[30] = Antioxidant activity assessed as DPPH radical scavenging activity; type: physicochemical
Plasma [31] = assay: Drug metabolism in A/J mouse plasma assessed as glucuronidated form of metabolite formation at 200 mg/kg, po after 2 to 4 hrs by HPLC-ECD analysis; details: in vivo
[32] = Cytotoxicity against human HCT116 cells assessed as growth inhibition after 24 hrs by MTT assay; type: functional, cell-based; details: HCT-116, 24 h; in short: as §5
Plasma [33] = assay: Drug metabolism in A/J mouse plasma assessed as glucuronidated form of metabolite formation at 200 mg/kg, po after 2 to 4 hrs by LC/MS analysis; details: in vivo
[34] = Drug excretion in C57BL/6J mouse feces assessed as 5-N-acetylcysteinyl-[6]-shogaol formation at 200 mg/kg, po by HPLC-ECD analysis relative to control; type: ADME, organism-based; parameters: dose 200 mg/kg, route oral; details: in vivo; in short: as §3
[35] = Drug excretion in C57BL/6J mouse feces assessed as 5-cysteinyl-[6]-shogaol formation at 200 mg/kg, po by HPLC-ECD analysis relative to control; type: ADME, organism-based; parameters: dose 200 mg/kg, route oral; details: in vivo; in short: as §3
[36] = Drug excretion in C57BL/6J mouse feces assessed as (2R)-2-amino-3-(3-hydroxy-1-(4-hydroxy-3-methoxyphenyl)decan-5-ylthio)propanoic acid formation at 200 mg/kg, po by HPLC-ECD analysis relative to control; type: ADME, organism-based; parameters: dose 200 mg/kg, route oral; details: in vivo; in short: as §3
[37] = Drug level in C57BL/6J mouse feces treated with [6]-shogaol at 200 mg/kg, po by HPLC-ECD analysis relative to control; type: ADME, organism-based; parameters: dose 200 mg/kg, route oral; details: in vivo; in short: as §3
NCI-H1299 [38] = assay: Induction of apoptosis in human H1299 cells assessed as apoptotic cells at 40 uM after 24 hrs by TUNEL assay; type: functional; in short: as §2
NCI-H1299 [39] = assay: Induction of apoptosis in human H1299 cells assessed as apoptotic cells at 80 uM after 24 hrs by TUNEL assay; type: functional; in short: as §2
HT-29 [40] = assay: Drug level in human HT-29 cells treated with 10 uM [6]-shogaol by HPLC-ECD analysis; type: ADME, cell-based; in short: as §1
[41] = Drug level in human HCT116 cells treated with 10 uM [6]-shogaol after 24 hrs by HPLC-ECD analysis; type: ADME, cell-based; details: hct-116, 24 h; in short: as §1
HCT-116 [42] = assay: Induction of apoptosis in human HCT116 cells assessed as apoptotic cells at 40 uM after 24 hrs by TUNEL assay; type: functional; in short: as §2
[43] = Drug level in human H1299 cells treated with 10 uM [6]-shogaol after 24 hrs by HPLC-ECD analysis; type: ADME, cell-based; details: nci-h1299, 24 h; in short: as §1
HCT-116 [44] = assay: Induction of apoptosis in human HCT116 cells assessed as apoptotic cells at 80 uM after 24 hrs by TUNEL assay; type: functional; in short: as §2

CCCCC/C=C/C(=O)CCc1ccc(O)c(OC)c1 [SHOGAOL]
Drug metabolism [1]: metabolite_detected
Drug metabolism (HT-29 [2]): metabolite_detected
Activity (NCI-H1299 [3]): 31.6%
Drug metabolism [4]: metabolite_detected
Drug metabolism [5]: metabolite_detected
Drug excretion [6]: metabolite_detected
Drug excretion [7]: metabolite_detected
Drug excretion [8]: metabolite_detected
Drug metabolism (HT-29 [9]): metabolite_detected
Drug metabolism [10]: metabolite_detected
Drug excretion [11]: metabolite_detected
Drug excretion [12]: metabolite_detected
Drug metabolism [13]: metabolite_detected
Drug recovery [14]: metabolite_detected
Drug recovery [15]: metabolite_detected
Drug recovery [16]: metabolite_detected
Drug excretion [17]: metabolite_detected
Drug excretion [18]: metabolite_detected
IC50 [19]: 16.9 µM
Activity (HCT-116 [20]): 31.2%
Drug metabolism [21]: metabolite_detected
Drug excretion [22]: metabolite_detected
Activity (NCI-H1299 [23]): 5.2%
Drug metabolism [24]: metabolite_detected
Activity (HCT-116 [25]): 10.3%
Drug metabolism (Plasma [26]): metabolite_detected
Drug excretion [27]: metabolite_detected
Drug metabolism (Plasma [28]): metabolite_detected
Drug recovery [29]: metabolite_detected
IC50 [30]: 8 µM
Drug metabolism (Plasma [31]): metabolite_detected
IC50 [32]: 18.7 µM
Drug metabolism (Plasma [33]): metabolite_detected
Drug excretion [34]: metabolite_detected
Drug excretion [35]: metabolite_detected
Drug excretion [36]: metabolite_detected

CCCCCC(CC(O)CCc1ccc(O)c(OC)c1)SCC(N)C(=O)O (stereo not drawn)
Drug excretion [37]: metabolite_detected

CCCCCC(CC(=O)CCc1ccc(O)c(OC)c1)SC (stereo not drawn)
Drug excretion [37]: metabolite_detected

CCCCCCCC(=O)CCc1ccc(O)c(OC)c1
Activity (NCI-H1299 [38]): 8.3%
Drug excretion [37]: metabolite_detected
IC50 [19]: 66.5 µM
Activity (NCI-H1299 [39]): 19.4%
Drug metabolism (HT-29 [40]): metabolite_detected
Drug metabolism [41]: metabolite_detected
Activity (HCT-116 [42]): 12.9%
Drug metabolism [43]: metabolite_detected
IC50 [32]: 84 µM
Activity (HCT-116 [44]): 21.1%

From ChEMBL document CHEMBL3526065, “Metabolism of [6]-shogaol in mice and in cancer cells” (Drug Metab Dispos, 2012)
